From ChEMBL document CHEMBL1135836, “Cyclodextrin-derived host molecules as reversal agents for the neuromuscular blocker rocuronium bromide: synthesis and structure-activity relationships” (J Med Chem, 2002)

Key:
Type in all cases: functional
Cavia porcellus [1] = experiment: In vivo reversal activity versus ~90% block by rocuronium in guinea pig
How it was run: (§1)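 Male Dunkin-Hartley guinea pigs (600-900 g), anaesthetized ip with pentobarbitone 10 mg/kg plus urethane 1000 mg/kg, tracheotomized and ventilated. Continuous iv rocuronium infusion (~10 nmol kg-1 min-1) was raised to a steady 85-90% block. Increasing iv doses of agent were given cumulatively. ED50 = 50% recovery versus preblock twitch, by regression. Mean ± SEM of at least two experiments, or one.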

Cavia porcellus [2] = experiment: In vivo reversal activity versus ~90% block by rocuronium in guinea pig, expressed as % of maximum reversal at 15 umol/kg conc.
How it was run: (§2)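 Male Dunkin-Hartley guinea pigs (600-900 g) anaesthetized ip with pentobarbitone 10 mg/kg plus urethane 1000 mg/kg, tracheotomized and artificially ventilated. Continuous iv rocuronium bromide infusion (~10 nmol kg-1 min-1) raised until steady-state twitch block of 85-90%. Increasing single iv doses of reversal agent given by a separate catheter. Max reversal is peak twitch recovery versus preblock height at highest dose tested; means ± SEM, n ≥ 2 or single experiment.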

Mus musculus [3] = species: Mus musculus; experiment: In vitro reversal activity versus ~90% block by rocuronium in isolated mouse hemidiaphragm, expressed as % of maximum reversal at 18 uM conc.
Mus musculus [4] = species: Mus musculus; experiment: In vitro reversal activity versus ~90% block by rocuronium in isolated mouse hemidiaphragm, expressed as effective conc.
Cavia porcellus [5] = experiment: In vivo reversal activity versus ~90% block by rocuronium in guinea pig, expressed as % of maximum reversal at 16 umol/kg conc.; how it was run: as §2
Cavia porcellus [6] = experiment: In vivo reversal activity versus ~90% block by rocuronium in guinea pig, expressed as % of maximum reversal at 0.5 umol/kg conc.; how it was run: as §1
Mus musculus [7] = species: Mus musculus; experiment: In vitro reversal activity versus ~90% block by rocuronium in isolated mouse hemidiaphragm, expressed as % of maximum reversal at 5.4 uM conc.
Cavia porcellus [8] = experiment: In vivo reversal activity versus ~90% block by rocuronium in guinea pig, expressed as % of maximum reversal at 0.3 umol/kg conc.; how it was run: as §1
Mus musculus [9] = species: Mus musculus; experiment: In vitro reversal activity versus ~90% block by rocuronium in isolated mouse hemidiaphragm, expressed as % of maximum reversal at 3.6 uM conc.

SMILES	ED50 (Cavia porcellus [1]) [µmol/kg]	Max reversal (Cavia porcellus [2]) [%]	Max reversal (Mus musculus [3]) [%]	EC50 (Mus musculus [4]) [µM]	Max reversal (Cavia porcellus [5]) [%]	Max reversal (Cavia porcellus [6]) [%]	Max reversal (Mus musculus [7]) [%]	Max reversal (Cavia porcellus [8]) [%]	Max reversal (Mus musculus [9]) [%]
O=C([O-])CCc1cccc(SCC2O[C@@H]3O[C@@H]4C(CO)O[C@H](O[C@@H]5C(CO)O[C@H](O[C@@H]6C(CO)O[C@H](O[C@@H]7C(CO)O[C@H](O[C@@H]8C(CO)O[C@H](O[C@@H]9C(CO)O[C@H](O[C@@H]%10C(CO)O[C@H](O[C@H]2C(O)C3O)C(O)C%10O)C(O)C9O)C(O)C8O)C(O)C7O)C(O)C6O)C(O)C5O)C(O)C4O)c1.[Na+] (stereo partly specified)	12.6	55.8	3.9	> 18					
O=C([O-])CCCSCC1O[C@@H]2O[C@@H]3C(CSCCCC(=O)[O-])O[C@H](O[C@@H]4C(CSCCCC(=O)[O-])O[C@H](O[C@@H]5C(CSCCCC(=O)[O-])O[C@H](O[C@@H]6C(CSCCCC(=O)[O-])O[C@H](O[C@@H]7C(CSCCCC(=O)[O-])O[C@H](O[C@H]1C(O)C2O)C(O)C7O)C(O)C6O)C(O)C5O)C(O)C4O)C(O)C3O.[Na+].[Na+].[Na+].[Na+].[Na+].[Na+] (stereo partly specified)	> 16		5.3	> 18	3.4				
O=C([O-])CSCC1O[C@@H]2O[C@@H]3C(CO)O[C@H](O[C@@H]4C(CO)O[C@H](O[C@@H]5C(CO)O[C@H](O[C@@H]6C(CO)O[C@H](O[C@@H]7C(CO)O[C@H](O[C@@H]8C(CO)O[C@H](O[C@@H]9C(CO)O[C@H](O[C@H]1C(O)C2O)C(O)C9O)C(O)C8O)C(O)C7O)C(O)C6O)C(O)C5O)C(O)C4O)C(O)C3O.[Na+] (stereo partly specified)	5.79		28.9	60.8	96.5				
O=C([O-])Cc1cccc(SCC2O[C@@H]3O[C@@H]4C(CO)O[C@H](O[C@@H]5C(CO)O[C@H](O[C@@H]6C(CO)O[C@H](O[C@@H]7C(CO)O[C@H](O[C@@H]8C(CO)O[C@H](O[C@@H]9C(CO)O[C@H](O[C@@H]%10C(CO)O[C@H](O[C@H]2C(O)C3O)C(O)C%10O)C(O)C9O)C(O)C8O)C(O)C7O)C(O)C6O)C(O)C5O)C(O)C4O)c1.[Na+] (stereo partly specified)	1.67		30.4	> 18	92.8				
O=C([O-])c1ccccc1C(=O)NCCSCC1O[C@@H]2O[C@@H]3C(CSCCNC(=O)c4ccccc4C(=O)[O-])O[C@H](O[C@@H]4C(CSCCNC(=O)c5ccccc5C(=O)[O-])O[C@H](O[C@@H]5C(CSCCNC(=O)c6ccccc6C(=O)[O-])O[C@H](O[C@@H]6C(CSCCNC(=O)c7ccccc7C(=O)[O-])O[C@H](O[C@@H]7C(CSCCNC(=O)c8ccccc8C(=O)[O-])O[C@H](O[C@@H]8C(CSCCNC(=O)c9ccccc9C(=O)[O-])O[C@H](O[C@@H]9C(CSCCNC(=O)c%10ccccc%10C(=O)[O-])O[C@H](O[C@H]1C(O)C2O)C(O)C9O)C(O)C8O)C(O)C7O)C(O)C6O)C(O)C5O)C(O)C4O)C(O)C3O.[Na+].[Na+].[Na+].[Na+].[Na+].[Na+].[Na+].[Na+] (stereo partly specified)	0.09			0.1		94.5	88.3		
O=C([O-])c1cccc(SCC2O[C@@H]3O[C@@H]4C(CO)O[C@H](O[C@@H]5C(CO)O[C@H](O[C@@H]6C(CO)O[C@H](O[C@@H]7C(CO)O[C@H](O[C@@H]8C(CO)O[C@H](O[C@@H]9C(CO)O[C@H](O[C@@H]%10C(CO)O[C@H](O[C@H]2C(O)C3O)C(O)C%10O)C(O)C9O)C(O)C8O)C(O)C7O)C(O)C6O)C(O)C5O)C(O)C4O)c1.[Na+] (stereo partly specified)	2.41		36.1	> 18	102.7				
O=C([O-])CCCCSCC1O[C@@H]2O[C@@H]3C(CSCCCCC(=O)[O-])O[C@H](O[C@@H]4C(CSCCCCC(=O)[O-])O[C@H](O[C@@H]5C(CSCCCCC(=O)[O-])O[C@H](O[C@@H]6C(CSCCCCC(=O)[O-])O[C@H](O[C@@H]7C(CSCCCCC(=O)[O-])O[C@H](O[C@@H]8C(CSCCCCC(=O)[O-])O[C@H](O[C@@H]9C(CSCCCCC(=O)[O-])O[C@H](O[C@H]1C(O)C2O)C(O)C9O)C(O)C8O)C(O)C7O)C(O)C6O)C(O)C5O)C(O)C4O)C(O)C3O.[Na+].[Na+].[Na+].[Na+].[Na+].[Na+].[Na+].[Na+] (stereo partly specified)	0.07			1.8			98.9	99	
O=C([O-])CCc1cccc(SCC2O[C@@H]3O[C@@H]4C(CSc5cccc(CCC(=O)[O-])c5)O[C@H](O[C@@H]5C(CSc6cccc(CCC(=O)[O-])c6)O[C@H](O[C@@H]6C(CSc7cccc(CCC(=O)[O-])c7)O[C@H](O[C@@H]7C(CSc8cccc(CCC(=O)[O-])c8)O[C@H](O[C@@H]8C(CSc9cccc(CCC(=O)[O-])c9)O[C@H](O[C@@H]9C(CSc%10cccc(CCC(=O)[O-])c%10)O[C@H](O[C@@H]%10C(CSc%11cccc(CCC(=O)[O-])c%11)O[C@H](O[C@H]2C(O)C3O)C(O)C%10O)C(O)C9O)C(O)C8O)C(O)C7O)C(O)C6O)C(O)C5O)C(O)C4O)c1.[Na+].[Na+].[Na+].[Na+].[Na+].[Na+].[Na+].[Na+] (stereo partly specified)	22.8		65.2	14.8	35.3				
O=C([O-])CCCSCC1O[C@@H]2O[C@@H]3C(CSCCCC(=O)[O-])O[C@H](O[C@@H]4C(CSCCCC(=O)[O-])O[C@H](O[C@@H]5C(CSCCCC(=O)[O-])O[C@H](O[C@@H]6C(CSCCCC(=O)[O-])O[C@H](O[C@@H]7C(CSCCCC(=O)[O-])O[C@H](O[C@@H]8C(CSCCCC(=O)[O-])O[C@H](O[C@@H]9C(CSCCCC(=O)[O-])O[C@H](O[C@H]1C(O)C2O)C(O)C9O)C(O)C8O)C(O)C7O)C(O)C6O)C(O)C5O)C(O)C4O)C(O)C3O.[Na+].[Na+].[Na+].[Na+].[Na+].[Na+].[Na+].[Na+] (stereo partly specified)	0.06			1.4				93.4	98.5
O=S(=O)([O-])CCSCC1O[C@@H]2O[C@@H]3C(CSCCS(=O)(=O)[O-])O[C@H](O[C@@H]4C(CSCCS(=O)(=O)[O-])O[C@H](O[C@@H]5C(CSCCS(=O)(=O)[O-])O[C@H](O[C@@H]6C(CSCCS(=O)(=O)[O-])O[C@H](O[C@@H]7C(CSCCS(=O)(=O)[O-])O[C@H](O[C@@H]8C(CSCCS(=O)(=O)[O-])O[C@H](O[C@@H]9C(CSCCS(=O)(=O)[O-])O[C@H](O[C@H]1C(O)C2O)C(O)C9O)C(O)C8O)C(O)C7O)C(O)C6O)C(O)C5O)C(O)C4O)C(O)C3O.[Na+].[Na+].[Na+].[Na+].[Na+].[Na+].[Na+].[Na+] (stereo partly specified)	0.05			3.6		92.8			95.6
O=C([O-])CCCSCC1O[C@@H]2O[C@@H]3C(CO)O[C@H](O[C@@H]4C(CO)O[C@H](O[C@@H]5C(CO)O[C@H](O[C@@H]6C(CO)O[C@H](O[C@@H]7C(CO)O[C@H](O[C@@H]8C(CO)O[C@H](O[C@@H]9C(CO)O[C@H](O[C@H]1C(O)C2O)C(O)C9O)C(O)C8O)C(O)C7O)C(O)C6O)C(O)C5O)C(O)C4O)C(O)C3O.[Na+] (stereo partly specified)			14.4	> 18					
O=C([O-])CSCC1O[C@@H]2O[C@@H]3C(CSCC(=O)[O-])O[C@H](O[C@@H]4C(CSCC(=O)[O-])O[C@H](O[C@@H]5C(CSCC(=O)[O-])O[C@H](O[C@@H]6C(CSCC(=O)[O-])O[C@H](O[C@@H]7C(CSCC(=O)[O-])O[C@H](O[C@@H]8C(CSCC(=O)[O-])O[C@H](O[C@@H]9C(CSCC(=O)[O-])O[C@H](O[C@H]1C(O)C2O)C(O)C9O)C(O)C8O)C(O)C7O)C(O)C6O)C(O)C5O)C(O)C4O)C(O)C3O.[Na+].[Na+].[Na+].[Na+].[Na+].[Na+].[Na+].[Na+] (stereo partly specified)	0.1			1.2		103.3			93.8
